Activity calls are given as the source filed them. The calls are words filed in the database; no cut-off is given here.
Assays:
[1] = Antiproliferative activity against human HCV-29 cells measured after 48 hrs by MTT assay; type: functional, cell-based; conditions: HCV-29, 48 h
Summary of the method: (§1)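 Cells seeded 5 × 10^3 per well, grown overnight at 37 °C, then exposed to compound at final 1–40 μM (1, 2.5, 5, 7.5, 10, 12.5, 15, 20, 30, 40 μM) for the stated period. MTT added, 4 h at 37 °C, formazan dissolved in DMSO, absorbance read. IC50 = concentration killing 50% of cells relative to untreated control; mean ± S.D. of four independent experiments.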

[2] = Selectivity index, ratio IC50 for antiproliferative activity against human HCV-29 cells over IC50 for antiproliferative activity against human T24 cells; type: toxicity, cell-based; conditions: HCV-29 cells versus T24 cells
Summary of the method: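 MTT assay, 48 h exposure at final 1–40 μM in T24 and normal bladder epithelial HCV29 cells (5 × 10^3/well, seeded overnight, 37 °C). MTT added for 4 h and formazan dissolved in DMSO. IC50 taken relative to untreated control, four parallel samples. SI = IC50(HCV29)/IC50(T24).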

[3] = tested on: MGC-803; test: Antiproliferative activity against human MGC-803 cells measured after 48 hrs by MTT assay; type: functional, cell-based; conditions: MGC-803, 48 h; summary of the method: as §1
[4] = tested on: HepG2; test: Antiproliferative activity against human HepG2 cells measured after 48 hrs by MTT assay; type: functional, cell-based; conditions: HepG2, 48 h; summary of the method: as §1
[5] = tested on: T-24; test: Antiproliferative activity against human T24 cells measured after 48 hrs by MTT assay; type: functional, cell-based; conditions: T-24, 48 h; summary of the method: as §1
[6] = Cmax in Sprague-Dawley rat at 12 mg/kg, IG measured HPLC analysis; type: ADME, organism-based; parameters: dose 12 mg/kg, route ig; conditions: in vivo, po
[7] = Tmax in Sprague-Dawley rat at 12 mg/kg, IG measured HPLC analysis; type: ADME, organism-based; conditions: in vivo, po
Summary of the method: (§2)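 Fasted (12 h) male-unspecified Sprague-Dawley rats (250 ± 20 g), n = 6 per group. Single intragastric dose of suspension (2 mg mL−1 in Tween 80/0.9% NaCl 1.5:5 v/v). Orbital blood drawn at 0.5–48 h and plasma assayed by reversed-phase C18 HPLC-UV. One-compartment fit, weight 1.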

[8] = AUC (0 to 48 hrs) in Sprague-Dawley rat at 12 mg/kg, IG measured HPLC analysis; type: ADME, organism-based; parameters: time < 48 hr, dose 12 mg/kg, route ig; conditions: in vivo, po
[9] = tested on: T-24; test: Down-regulation of p-RIPK3 expression in human T24 cells at 7.5 to 10 uM measured after 16 hrs by Western blot analysis; type: functional, cell-based; conditions: dose 7.5-10 µM
Summary of the method: (§3)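 T24 cells co-incubated 16 h with or without Nec-1 (60 μM). Lysates quantified by BCA, 40 μg protein resolved by SDS-PAGE, transferred to PVDF, probed with primary and peroxidase-conjugated secondary antibodies, detected by ECL. Band gray values normalized to β-actin loading control.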

[10] = MRT (0 to 48 hrs) in Sprague-Dawley rat at 12 mg/kg, IG measured HPLC analysis; type: ADME, organism-based; conditions: in vivo, po; summary of the method: as §2
[11] = Half-life in Sprague-Dawley rat at 12 mg/kg, IG measured HPLC analysis; type: ADME, organism-based; conditions: in vivo, po
[12] = tested on: T-24; test: Down-regulation of p-RIPK1 expression in human T24 cells at 7.5 to 10 uM measured after 16 hrs by Western blot analysis; type: functional, cell-based; conditions: dose 7.5-10 µM; summary of the method: as §3
[13] = tested on: T-24; test: Down-regulation of p-MLKL expression in human T24 cells at 7.5 to 10 uM measured after 16 hrs by Western blot analysis; type: functional, cell-based; conditions: dose 7.5-10 µM; summary of the method: as §3
[14] = AUMC in Sprague-Dawley rat at 12 mg/kg, IG measured HPLC analysis; type: ADME, organism-based; conditions: in vivo, po
[15] = tested on: T-24; test: Down-regulation of MLKL expression in human T24 cells at 7.5 to 10 uM measured after 16 hrs by Western blot analysis; type: functional, cell-based; conditions: dose 7.5-10 µM; summary of the method: as §3
[16] = tested on: T-24; test: Down-regulation of RIPK3 expression in human T24 cells at 7.5 to 10 uM measured after 16 hrs by Western blot analysis; type: functional, cell-based; conditions: dose 7.5-10 µM; summary of the method: as §3
[17] = Clearance in Sprague-Dawley rat at 12 mg/kg, IG measured HPLC analysis; type: ADME, organism-based; conditions: in vivo, po
[18] = tested on: T-24; test: Down-regulation of RIPK1 expression in human T24 cells at 7.5 to 10 uM measured after 16 hrs by Western blot analysis; type: functional, cell-based; conditions: dose 7.5-10 µM; summary of the method: as §3
[19] = tested on: T-24; test: Down-regulation of RIPK2 expression in human T24 cells at 7.5 to 10 uM measured after 16 hrs by Western blot analysis; type: functional, cell-based; conditions: dose 7.5-10 µM; summary of the method: as §3
[20] = Absorption rate constant in Sprague-Dawley rat at 12 mg/kg, IG measured HPLC analysis; type: ADME, organism-based; conditions: in vivo, po

SMILES | IC50 [3] [µM] | IC50 [4] [µM] | IC50 [1] [µM] | SI [2] | IC50 [5] [µM] | also measured
O=C(Nc1ccccc1)Nc1cccc(CNc2nccnc2Cl)c1 | 16.3 | 15.6 | 36.2 | 1.83 | 19.8 | –
Cc1ccc(NC(=O)Nc2cccc(CNc3nccnc3Cl)c2)cc1Cl | 17.5 | 11.3 | 21.5 | 2.91 | 7.39 | –
Cc1ccccc1NC(=O)Nc1cccc(CNc2nccnc2Cl)c1 | 14 | 15.3 | 33.6 | 2.47 | 13.6 | –
CS(=O)(=O)c1ccc(NC(=O)Nc2cccc(CNc3nccnc3Cl)c2)cc1 | 12.3 | 15.1 | > 40 | – | 29.3 | –
COc1ccccc1NC(=O)Nc1cccc(CNc2nccnc2Cl)c1 | 12.2 | 13.7 | 18.2 | 1.74 | 10.4 | –
Cc1ccc(NC(=O)Nc2cccc(CNc3nccnc3Cl)c2)cc1 | 11.9 | 11.5 | 20.1 | 2.05 | 9.82 | –
O=C(Nc1cccc(CNc2nccnc2Cl)c1)Nc1cccc2ccccc12 | 32.7 | > 40 | > 40 | – | > 40 | –
O=C(Nc1cccc(CNc2nccnc2Cl)c1)NC1CCCC1 | 23.4 | 18.4 | > 40 | – | > 40 | –
O=C(Nc1cccc(CNc2nccnc2Cl)c1)NC1CCCCC1 | > 40 | > 40 | > 40 | – | > 40 | –
Nc1ccn([C@@H]2O[C@H](CO)[C@@H](O)C2(F)F)c(=O)n1 [GEMCITABINE] | – | – | 21.5 | 2.12 | – | –
Cc1cccc(NC(=O)Nc2cccc(CNc3nccnc3Cl)c2)c1 | 14.6 | 11.2 | 28.3 | 2.96 | 9.57 | –
CN(C)c1ccc(NC(=O)Nc2cccc(CNc3nccnc3Cl)c2)cc1 | 11.5 | > 40 | > 40 | – | 20.2 | –

Further lines, with some results ahead:

IC50 [3] [µM] | IC50 [4] [µM] | SMILES | IC50 [1] [µM] | SI [2] | IC50 [5] [µM] | also measured
6.43 | 7.23 | O=C(Nc1cccc(CNc2nccnc2Cl)c1)Nc1ccc(Cl)cc1Cl | 25.4 | 4.42 | 5.74 | –
10.1 | 9.29 | Cc1ccc(NC(=O)Nc2cccc(CNc3nccnc3Cl)c2)c(C)c1 | 23.8 | 2.58 | 9.23 | –
5.33 | 9.14 | O=C(Nc1cccc(Cl)c1)Nc1cccc(CNc2nccnc2Cl)c1 | 21.4 | 3.14 | 6.81 | –
4.82 | 7.55 | CC(C)(C)c1ccc(NC(=O)Nc2cccc(CNc3nccnc3Cl)c2)cc1 | 15.3 | 2.54 | 6.01 | –
6.13 | 10.8 | CCc1cccc(CC)c1NC(=O)Nc1cccc(CNc2nccnc2Cl)c1 | 18.7 | – | 6.39 | –
7.48 | 6.72 | O=C(Nc1cccc(CNc2nccnc2Cl)c1)Nc1ccc(Cl)cc1Br | 24 | 3.61 | 6.65 | –
9.24 | 12 | COc1ccc(NC(=O)Nc2cccc(CNc3nccnc3Cl)c2)cc1 | 20.9 | 2.13 | 9.82 | –
9.37 | 7.86 | CCc1ccccc1NC(=O)Nc1cccc(CNc2nccnc2Cl)c1 | 16.4 | 1.88 | 8.72 | –
7.24 | 7.05 | CCOc1ccc(NC(=O)Nc2cccc(CNc3nccnc3Cl)c2)cc1 | 30.5 | 3.36 | 9.08 | –
7.13 | 8.56 | O=C(Nc1cccc(CNc2nccnc2Cl)c1)Nc1ccccc1Cl | 28.1 | 4.21 | 6.68 | –
5.02 | 6.75 | O=C(Nc1cccc(CNc2nccnc2Cl)c1)Nc1ccc(F)c(Cl)c1 | 24.7 | 4.94 | 4.99 | –
9.46 | 10.4 | CNC(=O)c1cc(Oc2ccc(NC(=O)Nc3ccc(Cl)c(C(F)(F)F)c3)c(F)c2)ccn1 [REGORAFENIB] | 12.9 | 2.16 | 5.98 | Cmax [6]: 3100 ng/mL; Tmax [7]: 8.07 h; AUC(0-t) at 48 h [8]: 50700 ng·h/mL; Activity [9]: Active; MRT last [10]: 7.29 h; half-life [11]: 5.06 h; Activity [12]: Active; Activity [13]: Active; AUMC [14]: 737185 hr2.ng/ml; Activity [15]: Active; Activity [16]: Active; CL/F [17]: 0.986 mL/min; Activity [18]: Active; Activity [19]: Active; Ka [20]: 0.138 h⁻¹
9.87 | 10.7 | Cc1ccc(NC(=O)Nc2cccc(CNc3nccnc3Cl)c2)cc1C | 12.8 | 1.43 | 8.93 | –
4.97 | 6.17 | O=C(Nc1cccc(CNc2nccnc2Cl)c1)Nc1ccc(Cl)c(Cl)c1 | 27.2 | 5.22 | 5.21 | –
6.44 | 10.5 | O=C(Nc1cccc(CNc2nccnc2Cl)c1)Nc1ccccc1F | 25.1 | 3.37 | 7.45 | –
4.98 | 8.35 | O=C(Nc1ccc(Cl)cc1)Nc1cccc(CNc2nccnc2Cl)c1 | 19.4 | 3.54 | 5.47 | –
7.29 | 6.21 | O=C(Nc1cccc(CNc2nccnc2Cl)c1)Nc1cccc(C(F)(F)F)c1 | 28.7 | 5.64 | 5.08 | –
